Rows were chosen to be rich in hits. Some 3.2% of all compounds tested hit in one or more screens of this group.
Cneo AK release = causes C. neoformans cell lysis | AID 651654 | adenylate kinase release luminescence, 4 h; normalised: neutral wells 0, clomiphene wells 100 | 360,000 tested, 0.2% active | lysis activity, % at 15 µM;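 active = mean lysis activity across replicates of at least 80%, whatever share of replicates individually reach that level; inactive = mean lysis activity below 80%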
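Assay system: Cryptococcus neoformans yeast cells / Dosing: single-point compound dose / Timing: 4 h at 37 °C static, read 1 h later / Measured by: luminescence of released adenylate kinase using an AK detection reagent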
AF4-AF9 inh = blocks AF4 peptide binding to human AF9 | P42568 | AlphaScreen, biotin-AF4 peptide binding to FLAG-AF9 | inhibition, % at 10 µM | 350,000 tested, 0.47% active | AID 651704;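 active = every replicate reaching a set inhibition limit, whatever the replicate mean, cut at about 25% in these data; inconclusive = mean inhibition reaches that limit but some replicates miss it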
Target sequence (P42568 whole entry, looked up): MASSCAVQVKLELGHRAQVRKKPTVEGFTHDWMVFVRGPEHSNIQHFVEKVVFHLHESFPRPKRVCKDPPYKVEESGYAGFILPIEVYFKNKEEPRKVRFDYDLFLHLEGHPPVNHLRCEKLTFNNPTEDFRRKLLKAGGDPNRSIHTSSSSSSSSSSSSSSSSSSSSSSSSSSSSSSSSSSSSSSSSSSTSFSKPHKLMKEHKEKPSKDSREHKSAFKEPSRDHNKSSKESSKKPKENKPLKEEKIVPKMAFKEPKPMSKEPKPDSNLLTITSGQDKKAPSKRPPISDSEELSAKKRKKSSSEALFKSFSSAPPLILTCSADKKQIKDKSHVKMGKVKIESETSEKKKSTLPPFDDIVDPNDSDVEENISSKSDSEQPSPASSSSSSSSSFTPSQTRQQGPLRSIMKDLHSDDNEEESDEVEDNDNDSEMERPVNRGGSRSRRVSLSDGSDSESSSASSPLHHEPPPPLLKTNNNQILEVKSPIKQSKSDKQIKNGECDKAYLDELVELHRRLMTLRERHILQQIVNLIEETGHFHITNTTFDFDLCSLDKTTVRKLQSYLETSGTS
S100A4 MyoIIA = inhibitors of human S100A4 binding to myosin IIA peptide; P26447; S100A4/TAMRA-MyoIIA peptide fluorescence polarization; inhibition, % at 10.7 µM; 360,000 tested, 0.14% active; AID 652163;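 active = mean inhibition of at least 70% across replicates, with every replicate also reaching that level; inconclusive = mean inhibition reaches 70% but some replicates fall short; inactive = mean inhibition below 70%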
Target sequence (P26447 whole entry, looked up): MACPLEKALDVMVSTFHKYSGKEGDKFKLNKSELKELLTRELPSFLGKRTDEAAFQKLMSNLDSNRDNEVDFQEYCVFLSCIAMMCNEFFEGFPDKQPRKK
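Compound dosing: one dose per compound; test system: human S100A4 monomer with TAMRA-labelled myosin IIA peptide; probe or stimulus: TAMRA-labelled myosin IIA heavy-chain peptide probe, 5 nM; medium: HEPES buffer with Ca2+, pH 7.2; schedule: 5 min incubation before reading; benchmarks: neutral control DMSO, positive control TFP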
Ecoli rRNA inh = inhibits bacterial ribosomal RNA function over humanized ribosomes | E. coli WT GFP vs humanized-ribosome RFP mutants, fluorescence, 24 h; active compounds read low; DMSO median 0, no signal -100 | GFP signal change (wild-type ribosome), % (test concentration not listed) | 350,000 tested, 1.6% active;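 active = significant combined selectivity score with lowered wild-type GFP, culture density cut under 30%, mutant RFP and density less affected; inactive = any of these conditions unmet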
DENV2 CPE = DENV2-induced cell death inhibition; DENV2-infected cells, cytopathic effect rescue, plate reader; CPE inhibition, % at 9.99 µM; 350,000 tested, 1.7% active; AID 651640; in the data active = CPE inhibition above about 20%, passing the limit was not always enough; inconclusive = no clear call, values can overlap the other calls; tested in BHK-21 cells
PfHsp90 yeast 2 = growth inhibition of yeast expressing Plasmodium Hsp90. S. cerevisiae expressing PfHsp90, BacTiter-Glo ATP, 48 h; yeast lacking PDR1 and PDR3 efflux regulators. inhibition, % at 9.4 µM. 310,000 tested, 0.32% active. AID 504621;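 active = every replicate shows inhibition above about 80%, whatever the replicate mean, limit read from the data; inconclusive = mean inhibition reaches the set limit but some replicate falls short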
Hits are given with their value; – = inactive; ? = inconclusive; · = not tested or not shown; ! = not confirmed by another sample.

SMILES	Cneo AK release	AF4-AF9 inh	S100A4 MyoIIA	Ecoli rRNA inh	DENV2 CPE	PfHsp90 yeast 2
O=C(CC1CC1)N[C@H]1C[C@@H]2O[C@@H](CO)CC[C@@H]2O[C@@H]1CCc1ccc(C#Cc2ccccc2)cc1	·	–	–	·	21.3	·
COCCNC(=O)C1(C)CCCN(C(=O)c2ccc(-c3ccccc3)cc2)C1 (configuration not stated)	–	–	–	–	–	·
COc1ccc2c3c([nH]c2c1)[C@H](CO)N(C(=O)c1ccccc1)CC31CCN(C(=O)NC(C)C)CC1	·	–	–	–	–	·
CN(C)CCCNC(=O)C[C@H]1C[C@H](C(=O)N2CCCCC2)[C@@]2(CCc3ccccc3)c3[nH]c4cc(-c5ccco5)ccc4c3CCN2C1=O	–	52.9	–	–	–	–
C[C@@H]1CN([C@H](C)CO)C(=O)c2cccc(NC(=O)Nc3ccc4c(c3)OCO4)c2O[C@H]1CN(C)Cc1ccccc1	–	–	–	–	–	·
C[C@H]1CN([C@@H](C)CO)C(=O)c2cc(C#CC3CCCCC3)cnc2O[C@H]1CN(C)CC1CC1	–	–	–	–	–	·
Cc1noc(C)c1NC(=O)N(C)C[C@@H]1Oc2c(NC(=O)Nc3ccc4c(c3)OCO4)cccc2C(=O)N([C@H](C)CO)C[C@@H]1C	–	–	–	–	–	·
O=c1c2c(nc3n1CCCCC3)-c1ccccc1CC21CCCC1	–	–	–	-36	–	–
CCOC(=O)CCCCCC(=O)Nc1ccc2c(c1)C(=O)N([C@@H](C)CO)C[C@H](C)[C@H](CN(C)S(C)(=O)=O)O2	·	·	·	–	·	·
COc1ccc(S(=O)(=O)N[C@H]2CC[C@@H](CCNC(=O)CN3CCOCC3)O[C@H]2CO)cc1	–	–	–	–	94.0	·
CCn1c(SCC(N)=O)nc2sc3c(c2c1=O)CCCC3	·	·	·	·	·	–
CCC(=O)N(C)C[C@H]1Oc2cc(-c3cccc(F)c3)ccc2S(=O)(=O)N([C@H](C)CO)C[C@H]1C	–	–	–	–	–	·
CCCNC(=O)Nc1ccc2c(c1)OC[C@@H](C)N(C(=O)CC)C[C@H](C)[C@H](OC)CN(C)C2=O	–	–	–	–	–	·
OC[C@@H]1[C@H](c2ccc(C#Cc3ccccc3)cc2)[C@H]2CN(CC3CCOCC3)CCCCN12	–	–	–	–	–	·
CN(C)C(=O)[C@H]1[C@H](CO)[C@H]2Cn3c(ccc(C4=CCCC4)c3=O)[C@H]2N1C(=O)c1ccccc1F	–	·	·	–	–	·
C[C@@H]1CN([C@@H](C)CO)C(=O)c2cc(NS(=O)(=O)c3ccc(F)cc3)ccc2O[C@@H](C)CCCCO[C@H]1CN(C)S(=O)(=O)c1ccc(F)cc1	101.0	·	·	–	–	·
CC(=O)c1ccc(N2CCN(C(=S)Nc3ccc(Cl)c(Cl)c3)CC2)cc1	·	–	–	–	53	–
C[C@@H]1CN([C@@H](C)CO)C(=O)c2ccccc2-c2ccccc2CO[C@@H]1CN(C)Cc1ccccc1C(F)(F)F	·	–	–	–	–	·
CO[C@H]1CN(C)C(=O)c2cc(NC(=O)CC(F)(F)F)ccc2OC[C@@H](C)N(C(=O)C2CCCCC2)C[C@@H]1C	·	–	–	–	–	·
O=C(Nc1nc2c(Cl)ccc(Cl)c2s1)C1CC1	–	–	–	–	–	–
O=C(NCC[C@H]1CC[C@@H](NS(=O)(=O)Cc2ccccc2)[C@@H](CO)O1)C1CCCC1	–	–	–	–	–	·
O=C(N1CCN(Cc2ccc3c(c2)OCO3)CC1)C(Cl)(Cl)Cl	–	–	–	-18.8	–	–
O=C(C[C@@H]1CC[C@H]2[C@@H](COC[C@H](O)CN2S(=O)(=O)c2ccc(F)cc2)O1)NCC1CCCCC1	–	36	–	–	–	·
Cc1c(Cc2ccc3c(c2)OCO3)sc(NC(=O)c2ccc3ccccc3c2)c1C(N)=O	–	–	–	–	–	·
C[C@H](CO)N1C[C@H](C)[C@@H](CN(C)C(=O)C2CC2)OCc2cnnn2CCCC1=O	–	–	–	–	49!	·
SMILES	Cneo AK release	AF4-AF9 inh	S100A4 MyoIIA	Ecoli rRNA inh	DENV2 CPE	PfHsp90 yeast 2
O=C(N[C@H]1CC[C@H](CCNC(=O)c2cnccn2)O[C@H]1CO)c1ccc2c(c1)OCO2	–	–	–	–	–	·
CC(C)NC(=O)N(C)C[C@@H]1Oc2ccc(NC(=O)CCN3CCOCC3)cc2C(=O)N([C@H](C)CO)C[C@@H]1C	–	–	–	–	–	·
CC(C)NC(=O)N(C)C[C@@H]1Oc2cc(-c3cncnc3)ccc2S(=O)(=O)N([C@H](C)CO)C[C@@H]1C	–	–	–	–	–	·
COc1cccc(NC(=O)c2nn(C)c(C(=O)Nc3cccc(OC)c3)c2[N+](=O)[O-])c1	–	–	–	-39.6	–	–
CCOC(=O)Cc1csc(NC(=O)Cc2ccc(Br)cc2)n1	·	–	–	–	–	–
O=C(C1CCCCC1)N1CC2(C1)[C@@H](c1ccccc1)[C@@H](CO)N2CC1CCCC1	·	–	–	–	69	·
COc1ccc(NC(=O)Nc2cccc3c2O[C@H](CN(C)Cc2ccc(C(F)(F)F)cc2)[C@@H](C)CN([C@H](C)CO)C3=O)cc1	–	–	–	–	22.4	·
O=C(N/N=C/c1cc(Br)c(Br)o1)c1ccc2c(c1)OCCO2	–	–	–	–	–	–
C[C@H](NC(=O)[C@@H]1[C@@H](CO)[C@@H]2Cn3c(ccc(-c4cccnc4)c3=O)[C@H]1N2C)c1ccccc1	–	–	–	–	–	·
Cc1oc2cc3oc(=O)c(CCC(=O)NCCCn4ccnc4)c(C)c3cc2c1C	–	–	–	–	20.9	–
O=c1cc(CSc2nnc(-c3ccccc3)o2)c2ccccc2[nH]1	–	–	–	–	76.4	·
COc1ccc(-c2coc3c(C)c4oc(=O)c(CCC(=O)O)c(C)c4cc23)cc1	–	·	·	·	·	–
CCCC(=O)Nc1ccc2c(c1)OC[C@@H](C)N(C(=O)c1ccccn1)C[C@@H](C)[C@@H](OC)CN(C)C2=O	–	–	–	–	21	·
